According to ChEMBL document CHEMBL1759881, “Synthesis and anti-inflammatory activity of ent-kaurene derivatives” (Eur J Med Chem, 2011):
Active and inactive are the calls of the source. The calls are words filed in the database; no cut-off is given here.

Tests used:
RAW264.7 [1] = experiment: Antiinflammatory activity in mouse RAW264.7 cells assessed as inhibition of LPS-induced IL-1alpha production at 5 uM pretreated for 15 mins before LPS challenge measured after 24 hrs by ELISA; format: functional, cell-based
In short: (§1)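 RAW 264.7 macrophages pre-incubated 15 min with compound or left untreated, then LPS 250 ng/ml for 24 h. IL-6, IL-1, TNF and IFN measured in supernatant by ELISA. Means ± S.D. of three independent experiments run in triplicate.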

[2] = Cytotoxicity against LPS-stimulated mouse RAW264.7 cells assessed as cell viability at 1 to 25 uM pretreated for 15 mins before LPS challenge measured after 24 hrs by MTT assay; format: cell-based; conditions: LPS-stimulated RAW264.7 cells, read-out: Activity
In short: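 RAW 264.7 cells plated at 10⁵ cells/well, treated with compound at 1–25 in the presence of LPS 250 ng/ml for 24 h. MTT then added for 4 h at 37 °C, formazan extracted in DMSO, absorbance read at 540 nm. Viability expressed relative to untreated controls. Triplicate wells, at least three independent experiments.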

RAW264.7 [3] = experiment: Antiinflammatory activity in mouse RAW264.7 cells assessed as inhibition of LPS-induced IFN-gamma production at 5 uM pretreated for 15 mins before LPS challenge measured after 24 hrs by ELISA; format: functional, cell-based; in short: as §1
RAW264.7 [4] = experiment: Antiinflammatory activity in mouse RAW264.7 cells assessed as inhibition of LPS-induced NOS2 protein expression pretreated at 5 uM for 15 mins before LPS challenge measured after 24 hrs by Western blotting; format: functional, cell-based
In short: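 Macrophages pre-incubated 15 min with compound, then LPS 250 ng/ml for 24 h. NOS-2 protein detected by Western blot with β-actin as loading control. A representative of three experiments is shown.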

RAW264.7 [5] = experiment: Antiinflammatory activity in mouse RAW264.7 cells assessed as inhibition of LPS-induced TNFalpha production at 5 uM pretreated for 15 mins before LPS challenge measured after 24 hrs by ELISA; format: functional, cell-based; in short: as §1
RAW264.7 [6] = experiment: Antiinflammatory activity in mouse RAW264.7 cells assessed as inhibition of LPS-induced IL-6 production at 5 uM pretreated for 15 mins before LPS challenge measured after 24 hrs by ELISA; format: functional, cell-based; in short: as §1
RAW264.7 [7] = experiment: Antiinflammatory activity in mouse RAW264.7 cells assessed as inhibition of LPS-induced nitric oxide release pretreated for 15 mins before LPS challenge measured after 24 hrs by Griess method; format: functional, cell-based
In short: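 RAW 264.7 cells pre-incubated 15 min with compound (1–25 range in the table; 1, 5, 10, 25, 50 for dose-response) or DMSO vehicle, then LPS 250 ng/ml for 24 h. Nitrite in supernatant measured by Griess reagent, absorbance at 548 nm against NaNO2 standard. IC50 is the concentration giving 50% inhibition of NO release. Means ± SD of three independent experiments in triplicate.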

RAW264.7 [8] = experiment: Cytotoxicity against LPS-stimulated mouse RAW264.7 cells assessed as cell viability at 1 to 50 uM pretreated for 15 mins before LPS challenge measured after 24 hrs by MTT assay; format: cell-based; conditions: raw264.7, 24 h
In short: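 RAW 264.7 cells pre-treated 15 min with compound (1, 5, 10, 25, 50), then LPS 250 ng/ml for 24 h. Viability by MTT: 4 h at 37 °C, formazan dissolved in DMSO, absorbance 540 nm, relative to untreated control. Triplicate; means ± S.D. of three experiments.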

RAW264.7 [9] = experiment: Inhibition of NF-kappaB activation in LPS-stimulated mouse RAW264.7 cells assessed as IkappaBalpha degradation pretreated at 5 uM for 15 mins before LPS challenge measured after 24 hrs by Western blotting; format: cell-based
RAW264.7 [10] = experiment: Antiinflammatory activity in mouse RAW264.7 cells assessed as inhibition of LPS-induced NOS2 mRNA expression pretreated at 5 uM for 15 mins before LPS challenge measured after 4 hrs by RT-PCR analysis; format: functional, cell-based
In short: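 Macrophages pre-incubated 15 min with compound, then LPS 250 ng/ml for 4 h. NOS-2 mRNA measured by real-time quantitative PCR, samples in duplicate, normalized to housekeeping gene 36B4 (acidic ribosomal phosphoprotein P0). Fold induction taken from average replicate values. Means ± S.D. of three independent experiments in triplicate; Student's unpaired t test vs LPS.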

IC50 (RAW264.7 [7]) | Compound | Activity (RAW264.7 [1]) | viability at 24 h, up to 25 µM [2] | Activity (RAW264.7 [3]) | Activity (RAW264.7 [4]) | Activity (RAW264.7 [5]) | Activity (RAW264.7 [6]) | inhibition (RAW264.7 [7]) | Activity (RAW264.7 [8]) | Activity (RAW264.7 [9]) | Activity (RAW264.7 [10])
7 µM | C[C@@]12CCC[C@@](C)(C(=O)OC[Si](C)(C)C)[C@H]1CC[C@@]1(CC(=O)O)CCCC[C@H]12 | Active | 95% | Active | Active | Active | Active | Dose-dependent effect | Non-toxic | Active | Active
10 µM | C=C1C[C@@]23CC[C@@H]4[C@](C)(CO)CCC[C@@]4(C)[C@@H]2CC[C@@H]1C3 |  | 80% |  |  |  |  |  |  |  | 
> 25 µM | C=C1[C@H]2CC3=C([C@H](C2)[C@@H]1O)[C@]1(C)CCC[C@@](C)(C(=O)OC)[C@H]1CC3 |  | 30% |  |  |  |  |  |  |  | 

Further lines, the compound ahead of its results:

Compound | IC50 (RAW264.7 [7]) | Activity (RAW264.7 [1]) | viability at 24 h, up to 25 µM [2] | Activity (RAW264.7 [3]) | Activity (RAW264.7 [4]) | Activity (RAW264.7 [5]) | Activity (RAW264.7 [6]) | inhibition (RAW264.7 [7]) | Activity (RAW264.7 [8]) | Activity (RAW264.7 [9]) | Activity (RAW264.7 [10])
C[C@@]12CCC[C@@](C)(C(=O)OCc3ccccc3)[C@H]1CC[C@@]1(CC(=O)O)CCCC[C@H]12 | 7 µM | Active | 95% | Active | Active | Active | Active | Dose-dependent effect | Non-toxic | Active | Active
C=C1C(=O)[C@@]23CC[C@@H]4[C@](C)(C(=O)OC)CCC[C@@]4(C)C2=CC[C@@H]1C3 | 10 µM |  | 50% |  |  |  |  |  |  |  | 
